# Screening results (PubChem BioAssay)
# Efflux pump inh: inhibitors of Candida efflux pumps in yeast, primary screen, S. cerevisiae, Nile Red, multiplex | S. cerevisiae Candida pump triplex | inhibition, % at 10 µM | 330,000 tested, 0.44% active;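 active = plate passing quality check with inhibition over a set limit, or well fluorescence over plate mean plus 4 SD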;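 also: Nile Red retained in pooled yeast measured as flow cytometry median fluorescence; 0% = buffer negative control and 100% = Enniatin B positive control; higher means more Nile Red kept so more efflux inhibition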
# Beta cell apopt: inhibitors of cytokine-induced beta cell apoptosis, primary screen, luminescence; INS-1E cytokine-induced death, ATP luminescence, 48 h; percent of positive-control rescue, neutral wells zero; protection from apoptosis, % (no concentration beside the values); 300,000 tested, 0.8% active; AID 435005, 2010;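 active = Every replicate reaches about 75%, or at least half do and their mean reaches it too, limit read from the data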;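 also: 0% = cytokine-treated negative control wells and 100% = positive control rescue; higher means more ATP so stronger rescue from cytokine killing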
# Mot1-301 SUMO: yeast Mot1-301 growth rescue at high temperature, primary screen, SUMOylation pathway inhibitor project, S. cerevisiae, ATP luminescence, 38.5C; S. cerevisiae Mot1-301 growth rescue; percent above DMSO median, 100 means doubled; growth rescue, % at 18.8 µM; 320,000 tested, 1% active; AID 2716, 2010;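 active = every valid replicate shows activation above 250% relative to neutral control wells; inactive = the rest, any valid replicate at or below 250%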;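 also: OY570 slx delta 5 strain wells were the positive control but not used for scaling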
# T cruzi repl: inhibitors of intracellular T. cruzi growth, primary screen, luminescence, NIH3T3 host cells; T. cruzi beta-gal in NIH3T3, 90 h; inhibition, % (no concentration beside the values); 300,000 tested, 1.4% active; AID 1885, 2009;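 active = mean inhibition across valid replicates above about 55%, limit read from the data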;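 also: signal also drops with host cell toxicity which is not excluded here; 0% = plate median of DMSO wells and 100% = zero luminescence signal; higher percent means less beta-gal luminescence so fewer parasites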
#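 System: mouse NIH/3T3 fibroblasts infected with β-gal-expressing T. cruzi Tulahuen C4 / Input: NIH/3T3 cells, 5,000 per well / Buffer or medium: Low-serum DMEM with 2% FBS / Probe or stimulus: 5000 reporter trypomastigotes per well / Schedule: ≥90 h infection period, 3 h prior cell attachment / Measured by: GalScreen luminescence, 60 min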
# CSC inhib: cancer stem cell viability inhibitors, primary screen, luminescence | 300,000 tested, 1.1% active | cancer stem cell-like cells viability | inhibition, % at 7.5 µM; in the data active = inhibition above about 75%; tested in HMLE shEcad cells
# WT yeast gro inh: growth inhibition of WT strain, primary screen, mitochondrial fusion inhibitor project, WT and mutant strains, chemical genetic. mitochondrial fusion phenotypic screen. inhibition, % at 10 µM. 190,000 tested, 2.1% active. AID 1362, 2008; in the data active = inhibition above about 58%; tested in S. cerevisiae
# Yeast cmpd fluor: flagged as fluorescent in efflux inhibitor counter-screen; shares compounds with Efflux pump inh; S. cerevisiae AD/pABC3, compound fluorescence, flow cytometry; fluorescence ratio to DMSO, % at 10 µM; 1,700 tested, 4% active; AID 588517;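 active = fluorescence ratio to DMSO above its plate's cutoff, the plate mean ratio plus 5 SD, cut at about 210% in these data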;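 also: unstained yeast with no Nile Red so the signal is compound autofluorescence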
# Mdr1 pump inh: inhibitors of Candida albicans Mdr1 efflux, confirmation, flow cytometry, singleplex, Cherry Pick1 set; shares compounds with Efflux pump inh; S. cerevisiae AD/CaMDR1, Nile Red efflux; 1,700 tested, 1% active; inhibition, % at 10 µM; in the data active = inhibition above about 26%;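 also: 0% = DMSO vehicle and 100% = reference inhibitor; higher means more Nile Red retained so more efflux inhibition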
# CaCdr2 efflux inh: inhibitors of Candida albicans Cdr2 efflux pump, confirmation, S. cerevisiae AD/CaCDR2, flow cytometry, cherry pick 1, singleplex; shares compounds with Efflux pump inh; Nile Red retention; Nile Red retention ratio vs DMSO, % at 10 µM; 1,700 tested, 4% active; in the data active = Nile Red retention ratio vs DMSO above about 190%;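 also: higher ratio means more blocking of Cdr2 efflux of the dye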
# Cdr1 pump inh: inhibitors of Candida albicans Cdr1 efflux pump, confirmation, S. cerevisiae AD/CaCDR1, flow cytometry, cherry pick 1, singleplex. shares compounds with Efflux pump inh. Nile Red efflux. inhibition, % at 10 µM. 1,700 tested, 1% active;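 active = inhibition above the screen-wide mean plus twice its standard deviation, cut at about 32% in these data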
# * hit, by the source's call; ? = inconclusive; · = no result shown; + = active, no number. The list is not random: actives were taken first. Their share in the collection is about 4.8%.
SMILES,Efflux pump inh,Beta cell apopt,Mot1-301 SUMO,T cruzi repl,CSC inhib,WT yeast gro inh,Yeast cmpd fluor,Mdr1 pump inh,CaCdr2 efflux inh,Cdr1 pump inh
COC/C=C/C1=CC2=CC(=O)C(C)(OC(=O)c3cnc4ccccc4n3)C(=O)C2=CN1Cc1ccc(OC)cc1 (stereo not given),0.6*,0.2,9.4,-22.6,2.9,·,120.7,0.7,114.3,0.1
O=C(COC(=O)c1ccc([N+](=O)[O-])o1)Nc1ccc(F)cc1,0.2,4.7,18.7,·,-6.7,·,·,·,·,·
COc1cc2nc(Nc3ccc(F)cc3)nc(N)c2cc1OC,0.0,-2.1,162.2,5.9,10.5,·,·,·,·,·
O=C1/C(=C/c2cccc(Br)c2)SC(=S)N1/N=C/c1cc([N+](=O)[O-])ccc1O,0.0,9.5,106.2,9.6,16.5,·,96.6,0.1,83.1,-0.1
NS(=O)(=O)c1cccc(NC(=O)CSc2nc3ccccc3c(=O)n2CCCN2CCOCC2)c1,0.0,-3.9,4.3,3.7,2.3,5.2,·,·,·,·
Cc1ccc(S(=O)(=O)Nc2ccc(O)c(Sc3ncn[nH]3)c2)cc1,2.0*,·,-25.4,1.4,4.3,-7.7,105.0,-0.4,95.1,0.1
Cc1c(C(=O)O)oc2ccc(S(=O)(=O)NC3CCCCCCC3)cc12,1.0*,-7.4,-18.7,-34.6,5.6,2.1,100.3,-0.1,96.3,0.0
O=[N+]([O-])c1ccccc1Nc1c2ccccc2nc2ccccc12,0.2,-1.7,7.9,-4.4,-2.3,-14.2,·,·,·,·
CCN(CC)c1ccc2c(Cl)c(Br)c(=O)oc2c1,8.6*,-0.7,8.2,59.4*,?,76.6*,451.8*,1.1,504.4*,1.2
CN(C)/C(=N\S(=O)(=O)c1ccc(F)cc1)c1ccccc1,-0.2,1.4,3.8,-3.2,-3.8,·,·,·,·,·
CC(C)Oc1ccc(Br)cc1/C=N\NC(N)=S,-0.6,-0.4,-21.2,-2.8,-30.6,1.0,·,·,·,·
O=C(Nc1ccccc1O)c1ccccc1O,1.1*,·,5.9,1.5,18.1,26.0,104.7,-0.1,97.5,0.0
Cc1ccc(C)c(S(=O)(=O)Nc2ccc(O)c(Sc3ncn[nH]3)c2)c1,0.2,-3.3,4.4,6.6,-9.7,·,105.0,-0.4,97.2,-0.1
Cc1cc(/C=C\c2ccc3cc(N(C)C)ccc3[n+]2C)c(C)n1-c1ccccc1,17.3*,·,14.3,·,87.5*,·,+,37.9*,269.7*,19.9
CC(C)N1C(=O)S/C(=C/c2ccc3c(c2)n(C)c(=O)n3C)C1=O,-0.2,-3.3,5.7,-12.9,7.9,-4.8,·,·,·,·
COc1ccc(NC(=O)C2CC(=O)N/C(=N/NC(=O)c3ccc(Cl)cc3)S2)cc1 (stereo not given),-0.1,-3.7,-1.7,-12.3,10.6,·,·,·,·,·
O=C1C(Cc2ccccc2)Nc2ncnc(N3CCN(c4ccccc4)CC3)c2N1Cc1ccccc1 (stereo not given),0.3,-7.2,-5.5,19.3,12.4,·,104.6,-0.1,87.3,-0.1
COc1ccc(S(=O)(=O)N2CCN(CC(=O)NC(Cc3ccccc3)C(C)=O)CC2)cc1 (stereo not given),-0.3,-4.3,7.9,·,-4.1,·,·,·,·,·
O=C1C2C(c3ccccc3)CC=CC2[C@H](c2ccc(C(F)(F)F)cc2)N1Cc1ccccc1 (stereo not given in full),0.1,20.7,12.3,36.5,?,·,·,·,·,·
O=c1oc2ccccc2c(N2CCCCC2)c1[N+](=O)[O-],1.2*,-4.4,-19.1,-15.2,6.7,-0.1,99.8,-0.2,97.7,-0.1
CC1CN(C(=O)N2CCCCC2)CCN1C(=O)N1CCCCC1 (stereo not given),0.1,1.9,-11.3,-10.4,-1.6,-24.3,·,·,·,·
Cc1cccc(-n2c(SCC(=O)N3CCC(C(=O)O)CC3)nc3ccccc3c2=O)c1C,0.0,-7.6,26.0,6.3,-17.7,·,·,·,·,·
Cc1ccc(CN2C(=O)C(Cc3ccccc3)Nc3ncnc(N4CCN(c5ccccc5)CC4)c32)cc1 (stereo not given),1.1*,4.6,-15.9,33.8,27.0,·,95.5,-0.3,110.3,0.2
COc1ccc(OC)c(S(=O)(=O)Nc2ccc(O)c(Sc3ncn[nH]3)c2)c1,-0.4,-4.8,-13.2,-13.3,-12.6,-11.5,96.1,-0.2,93.2,-0.1
C=C(C)COc1ccc2c(C)c(CCC(=O)NC3CC3)c(=O)oc2c1,0.1,-0.7,14.0,-7.4,-24.6,·,·,·,·,·
SMILES,Efflux pump inh,Beta cell apopt,Mot1-301 SUMO,T cruzi repl,CSC inhib,WT yeast gro inh,Yeast cmpd fluor,Mdr1 pump inh,CaCdr2 efflux inh,Cdr1 pump inh
COc1cc(CNc2ccc(C(=O)O)cc2)cc(Br)c1OCC(=O)NC(C)(C)C,20.8*,0.7,27.2,-10.6,3.7,3.0,107.8,-0.1,101.8,-0.1
Cc1cc(Cl)ccc1OCC(=O)OCC(=O)c1c(N)n(C)c(=O)n(C)c1=O,-0.1,0.1,-5.1,·,·,·,·,·,·,·
Cc1ccc(NC(=O)C[n+]2cc(-c3ccccc3)n3c2CCC3)c(C)c1,-0.2,-3.3,-1.6,4.3,8.7,·,88.7,0.0,86.9,0.1
CC1(C)Cc2c(sc(NC(=O)C(=O)N3CCCCC3)c2C(N)=O)CO1,0.0,-6.3,-6.2,-1.3,2.1,·,·,·,·,·
COc1ccc(/C=N/Nc2nnc(-c3ncc[nH]3)c3ccccc23)cc1,0.0,4.8,13.4,2.6,18.1,-19.1,·,·,·,·
CC1CCc2c(sc3nc(CN4CCOCC4)nc(N4CCc5ccccc5C4)c23)C1 (stereo not given),20.3*,-2.6,-26.9,15.9,13.3,23.4,90.7,0.0,116.0,-0.1
Cc1ccc2nc(/C(C#N)=C\c3ccc(N4CCOCC4)o3)[nH]c2c1,0.5*,11.1,47.8,42.6,6.0,8.7,128.2,0.3,131.4,-0.1
Cc1cc(F)ccc1S(=O)(=O)Nc1ccc(O)c(Sc2ncn[nH]2)c1,0.0,3.2,106.1,-24.9,-7.2,·,104.5,-0.1,100.1,0.1
CC(C)[C@@H]1CC[C@@H](C)C[C@H]1OC(=O)C[n+]1cc(-c2ccc(Cl)cc2)n2c1CCCCC2,0.0,1.4,-5.3,50.6,21.9,·,·,·,·,·
COc1ccc(C(=O)CC(=O)C(=O)Nc2ccc(Cl)cc2)cc1,1.4*,4.9,-14.2,2.5,6.4,·,82.0,0.5,171.7,0.7
N#C/C(=C\c1ccco1)c1nc2ccccc2s1,0.1,2.7,31.0,-8.4,2.3,13.7,108.3,-0.1,109.9,0.3
